Reference: ChEMBL document CHEMBL5053518, “1,5,6,7-Tetrahydro-4H-indazol-4-ones as human neutrophil elastase (HNE) inhibitors” (Bioorg Med Chem Lett, 2021)
The source made the active and inactive calls. The rule behind the calls is not given here.

Legend:
[1] = Stability in aqueous buffer assessed as half life; assay type: physicochemical; settings: for t1/2: buffer; for half-life: aqueous buffer
[2] = molecular target: T1, Neutrophil elastase (Homo sapiens) (UniProt P08246); assay: Inhibition of human neutrophil elastase at 50 uM
T1 sequence (whole entry): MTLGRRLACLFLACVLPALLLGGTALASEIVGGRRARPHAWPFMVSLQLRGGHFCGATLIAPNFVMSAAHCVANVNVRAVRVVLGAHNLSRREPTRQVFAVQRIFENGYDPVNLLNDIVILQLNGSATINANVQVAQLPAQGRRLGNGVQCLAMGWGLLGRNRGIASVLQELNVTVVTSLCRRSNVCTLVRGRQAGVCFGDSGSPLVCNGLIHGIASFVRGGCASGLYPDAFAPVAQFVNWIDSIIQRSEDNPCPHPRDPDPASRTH
Summary of the method: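 Human neutrophil elastase inhibition was tested up to a highest concentration of 50 μM. Active compounds were given as Ki values, reported as mean ± SD of three independent experiments.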

| SMILES | inhibition [2] | further results |
| --- | --- | --- |
| O=C1c2cn(C(=O)C3CC3)nc2CCC1Br (stereo not given) |  | t1/2 [1]: 1.9123 h |
| Cc1cccc(C(=O)NC2CCCc3c2cnn3-c2ccccc2)c1 (stereo not given) | inactive |  |
| Cc1cccc(C(=O)n2ncc3c2CCCC3=O)c1 |  | t1/2 [1]: 1.64 h |
| O=C1c2cnn(CC(=O)N3CCN(c4ccccc4)CC3)c2CCC1Br (stereo not given) | inactive |  |
| CC(C)(C)OC(=O)N1CCN(C(=O)Cn2ncc3c2CCCC3=O)CC1 | inactive |  |
| O=C(NC1CCCc2c1cnn2-c1ccccc1)C1CC1 (stereo not given) | inactive |  |
| O=C1c2cn(CC(=O)N3CCN(c4ccccc4)CC3)nc2CCC1Br (stereo not given) | inactive |  |
| O=C1CCCc2c1cnn2Cc1ccccc1 | inactive |  |
| CC(C)(C)OC(=O)n1cc2c(n1)CCC(Br)C2=O (stereo not given) | inactive |  |
| O=C1CCCc2nn(Cc3ccccc3)cc21 | inactive |  |
| O=C(C1CC1)n1cc2c(n1)CCC(Br)(Br)C2=O |  | half-life [1]: 3.91 h |
| O=C1CCCc2nn(CC(=O)N3CCNCC3)cc21 | inactive |  |
| O=C1CCCc2c1cnn2-c1cccc(C(F)(F)F)c1 | inactive |  |
| O=C1CCCc2nn(Cc3cccc(C(F)(F)F)c3)cc21 | inactive |  |
| O=C(C1CC1)N(C(=O)C1CC1)C1CCCc2c1cnn2-c1ccccc1 (stereo not given) | inactive |  |
| O=C1c2cnn(C(=O)C3CC3)c2CCC1Br (stereo not given) |  | half-life [1]: 0.645 h |
| CC(C)(C)OC(=O)N1CCN(C(=O)Cn2cc3c(n2)CCCC3=O)CC1 | inactive |  |
| O=C1CCCc2c1cnn2Cc1cccc(C(F)(F)F)c1 | inactive |  |
| O=C(C1CC1)n1ncc2c1CCC(Br)(Br)C2=O |  | t1/2 [1]: 0.952 h |
| O=C1CCCc2nn(-c3cccc(C(F)(F)F)c3)cc21 | inactive |  |
